Experiments:
Type in all cases: functional, cell-based
[1] = Cytotoxicity against human HONE1 cells after 72 hrs by methylene blue dye assay; conditions: HONE1, 72 h
Outline: (§1)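 Log-phase cells seeded at 5000 cells/mL/well in 24-well plates, exposed to a range of compound concentrations for 72 h. Growth read by methylene blue dye staining. IC50 (50% growth inhibition versus untreated control) read graphically; mean ± standard deviation of three independent replicates. IC50 above 10 µM taken as non-cytotoxic. Etoposide and cisplatin served as positive controls.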

HT-29 = test: Cytotoxicity against human HT-29 cells after 72 hrs by methylene blue dye assay; conditions: HT-29, 72 h; outline: as §1
KB = test: Cytotoxicity against human KB cells after 72 hrs by methylene blue dye assay; outline: as §1

| Compound | IC50 [1] | IC50 (HT-29) | IC50 (KB) |
| --- | --- | --- | --- |
| CC1=CCC[C@H]2[C@@]1(C)[C@@H](OC(=O)C(=O)C(C)C)[C@H](OC(=O)c1cccnc1)[C@](C)(O)[C@]2(C)/C=C/C1=CC(=O)OC1 | 4 µM | 5.5 µM | 4.2 µM |
| CC(=O)O[C@H]1[C@H](OC(=O)c2cccnc2)[C@](C)(O)[C@](C)(/C=C/C2=CC(=O)OC2)[C@H]2CCC=C(C)[C@]12C [6-O-ACETYLSCUTEHENANINE A] | 3.7 µM | 5.2 µM | 3.2 µM |
| COc1cc([C@@H]2c3cc4c(cc3[C@@H](O[C@@H]3O[C@@H]5CO[C@@H](C)O[C@H]5[C@H](O)[C@H]3O)[C@H]3COC(=O)[C@H]23)OCO4)cc(OC)c1O [ETOPOSIDE] | 1.2 µM | 2.3 µM | 1.3 µM |
| CC1=CCC[C@H]2[C@@]1(C)[C@@H](O)[C@H](OC(=O)c1cccnc1)[C@](C)(O)[C@]2(C)/C=C/C1=CC(=O)OC1 [SCUTEHENANINE A] | 3.1 µM | 5.8 µM | 4.5 µM |
| CC1=CCC[C@H]2[C@@]1(C)[C@@H](OC(=O)c1ccccc1)[C@H](O)[C@]1(C)O[C@@]3(COC(=O)C3)C[C@H](OC(=O)c3cccnc3)[C@]21C [SCUTEHENANINE B] | 3.5 µM | 5 µM | 4.7 µM |
| C=C1CCC[C@H]2[C@@]1(C)[C@@H](OC(=O)c1ccccc1)[C@H](O)[C@]1(C)O[C@@]3(COC(=O)C3)C[C@H](OC(=O)c3cccnc3)[C@]21C [SCUTEHENANINE C] | 3.4 µM | 5.3 µM | 2.9 µM |
| CC1=CCC[C@H]2[C@@]1(C)[C@@H](OC(=O)c1cccnc1)[C@H](OC(=O)c1ccccc1)[C@](C)(O)[C@]2(C)[C@H]1CC2=C(O1)C(=O)OC2 [SCUTEHENANINE D] | 4.1 µM | 6.4 µM | 2.8 µM |

Source: ChEMBL document CHEMBL1154320, “Cytotoxic neo-clerodane diterpenoid alkaloids from Scutellaria barbata” (J Nat Prod, 2009)
